For test [1], the system named is HCT-116. Description: Antiproliferative activity against human HCT116 cells assessed as reduction in cell viability measured after 72 hrs by MTT assay. The test is classed as functional, cell-based. The method, boiled down:
(§1)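 Cells seeded 5×10^3/well, cultured overnight, then exposed to 10, 1, 0.1, 0.01, 0.001 and 0.0001 µM (from 10 mM DMSO stocks diluted in medium; vehicle 1% DMSO PBS) for 72 h at 37 °C. Medium replaced with 0.5 mg/mL MTT for 4 h, formazan dissolved in DMSO, A570 read. IC50 as mean ± SD of three independent experiments.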

Test [2] concerns A549. In words: Antiproliferative activity against human A549 cells assessed as reduction in cell viability measured after 72 hrs by MTT assay. The test is classed as functional, cell-based. The method in brief: as §1
In test [3] the test system is A549. Description: Inhibition of elongation factor 1-alpha1 expression in human A549 cells at 100 nM after 24 hrs by Western blot analysis. The class given is functional. Background: A western blot detects proteins with antibodies after separation by electrophoresis.
In test [4] the test system is A549. In words: Induction of apoptosis in human A549 cells assessed as viable cells at 30 nM after 12 hrs by Annexin-V FITC/propidium iodide staining based flow cytometric analysis (reference value: 97.18%). The test is classed as functional. Particulars: A549, 12 h, read-out: Activity. (In flow cytometry, cells or beads pass a laser one at a time.)
The test system of test [5] is MCF7. Description: Antiproliferative activity against human MCF7 cells assessed as reduction in cell viability measured after 72 hrs by MTT assay. The class given is functional, cell-based. Particulars: MCF7, 72 h. The method, boiled down:
(§2)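 Cells seeded at 5×10^3 per well and cultured overnight, then exposed for 72 h at 37 °C to six concentrations from 10 µM down to 0.0001 µM (from 10 mM DMSO stock diluted in medium; vehicle 1% DMSO in PBS). MTT at 0.5 mg/mL was added for 4 h, formazan dissolved in DMSO, and A570 read. IC50 given as mean ± SD of three independent experiments.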
In general terms: Formazan colour is commonly taken as a measure of viable cells.

Test [6] has as its system A549. Description: Cell cycle arrest in human A549 cells assessed as accumulation at S phase at 30 nM after 24 hrs by propidium iodide/RNase A staining-based flow cytometric analysis (reference value: 12.57%). The class given is functional.
In test [7] the test system is A-375. Description: Antiproliferative activity against human A375 cells assessed as reduction in cell viability measured after 72 hrs by MTT assay. The test is classed as functional, cell-based. The conditions noted are these: A-375, 72 h. The method in brief: as §2
In test [8] the test system is HL-60. Description: Antiproliferative activity against human HL60 cells incubated for 96 hrs by cell-titer-Glo luminescent assay. The class given is functional, cell-based. The conditions noted are these: HL-60, 96 h.
Test [9] has as its system A549. In words: Induction of apoptosis in human A549 cells assessed as late apoptotic cells at 30 nM after 12 hrs by Annexin-V FITC/propidium iodide staining based flow cytometric analysis (reference value: 1.22%). The class given is functional.
Test [10] deals with A549. In words: Induction of apoptosis in human A549 cells assessed as early apoptotic cells at 30 nM after 12 hrs by Annexin-V FITC/propidium iodide staining based flow cytometric analysis (reference value: 0.32%). The class given is functional.
In test [11] the test system is PC-3. In words: Antiproliferative activity against human PC3 cells incubated for 72 hrs by 14C-thymidine incorporation assay. The class given is functional, cell-based. The conditions noted are these: PC-3, 72 h.
The subject of test [12] is SH-SY5Y. In words: Antiproliferative activity against human SH-SY5Y cells assessed as reduction in cell viability measured after 72 hrs by MTT assay. The test is classed as functional, cell-based. The method, boiled down:
as §2

Test [13] deals with A549. Description: Cell cycle arrest in human A549 cells assessed as accumulation at G1 phase at 30 nM after 24 hrs by propidium iodide/RNase A staining-based flow cytometric analysis (reference value: 57.41%). The class given is functional.
For test [14], the system named is MDA-MB-231. In words: Antiproliferative activity against human MDA-MB-231 cells assessed as reduction in cell viability measured after 72 hrs by MTT assay. The class given is functional, cell-based. Particulars: MDA-MB-231, 72 h. The method, boiled down:
as §2

In test [15] the test system is A549. In words: Inhibition of colony formation in human A549 cells at 10 nM incubated for 3 days followed by further incubation in drug-free medium and measured after 15 days by crystal violet staining-based inverted microscopic analysis. The class given is functional, cell-based. The method, boiled down:
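A549 cells were plated at 500 per well in 2 mL medium for 24 h, then treated for 3 days, with drug-free medium replaced every 3 days afterwards. At day 15 after plating, colonies were fixed in 95% ethanol for 15 min, stained with 0.1% crystal violet, and counted; a colony was defined as more than 100 cells. Mean ± SD of three independent experiments.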

The test system of test [16] is A549. Description: Cell cycle arrest in human A549 cells assessed as accumulation at G2 phase at 30 nM after 24 hrs by propidium iodide/RNase A staining-based flow cytometric analysis (reference value: 30.02%). The class given is functional.
The test system of test [17] is A549. Description: Induction of apoptosis in human A549 cells assessed as necrotic cells at 30 nM after 12 hrs by Annexin-V FITC/propidium iodide staining based flow cytometric analysis (reference value: 1.28%). The test is classed as functional.
Setting [18] is: Homo sapiens, HCT-116, 72 h, read-out: IC50.
Where [19] appears, read: Homo sapiens, A549, 72 h, read-out: IC50.

Calls of active or inactive are those of the source.

The values that follow come from ChEMBL document CHEMBL4346669, “Novel nannocystin A analogues as anticancer therapeutics: Synthesis, biological evaluations and structure-activity relationship studies” (Eur J Med Chem, 2019).

Broadly, the IC50 is the concentration needed to halve the response being measured. The inhibition is the relative decrease from the control value, in per cent. As to `CO[C@@H]1C[C@@H]2O[C@@]2(C)C(=O)N(C)[C@@H](C(C)C)C(=O)N[C@H](Cc2cc(Cl)c(O)c(Cl)c2)C(=O)N[C@@H](C(C)(C)O)C(=O)O[C@H](c2ccccc2)[C@H](C)/C=C/C=C/1C`, the IC50 was found to be 6.7 nM in test [1] (setting [18]) and 3.5 nM in test [2] (setting [19]). Also, the inhibition at 0.1 µM in [3] (A549, 24 h) was 100%.
For the compound `CO[C@@H]1C/C=C(\C)C(=O)N(C)[C@@H](C(C)C)C(=O)N[C@H](Cc2ccccc2)C(=O)N[C@@H](C(C)C)C(=O)O[C@H](c2ccccc2)[C@H](C)/C=C/C=C/1C`, the IC50 in test [1] (setting [18]) and in [2] (setting [19]) was over 100 nM in each case.
Turning to `CC[C@H](C)[C@H]1C(=O)N[C@H](Cc2ccc(O)c(OC)c2)C(=O)N[C@@H](C(C)(C)O)C(=O)O[C@H](c2ccccc2)[C@H](C)/C=C/C=C(\C)[C@H](OC)C[C@@H]2O[C@@]2(C)C(=O)N1C`, the values for the IC50 in test [1] (setting [18]) and in [2] (setting [19]) were 25.2 nM and 3.7 nM, respectively.
As for `CC[C@H](C)[C@H]1C(=O)N[C@H](Cc2cc(Cl)c(O)c(Cl)c2)C(=O)N[C@@H](C(C)(C)O)C(=O)O[C@H](c2ccccc2)[C@H](C)/C=C/C=C(\C)[C@H](OC)C[C@@H]2O[C@@]2(C)C(=O)N1C`, the viability at 0.03 µM in [4] is 61.6%. In addition, the IC50 in test [5] turned out to be 8.7 nM; in test [7], 2.4 nM; in test [1] (setting [18]), 17 nM; in [8], 12 nM; in [2] (setting [19]), 13.1 nM; in test [11] it was 1 nM. The IC50 in test [12] was 2.1 nM; in test [14], 7.5 nM. The Activity in test [6] was 7.38%; in [9], 22.88%; in test [10], 4.11%; in [13], 43.21%; in test [16], 49.41%; in test [17], 11.44%. For the same compound, the inhibition entry in test [15] is “Active”.
Consider `CO[C@@H]1C[C@@H]2O[C@@]2(C)C(=O)N[C@@H](C(C)C)C(=O)N[C@H](Cc2cc(Cl)c(O)c(Cl)c2)C(=O)N[C@@H](C(C)(C)O)C(=O)O[C@H](c2ccccc2)[C@H](C)/C=C/C=C/1C`, for which the concentration for half-maximal inhibition (IC50) result in test [1] (hct-116) and in test [2] (a549) was “Not Active” each time. The inhibition entry in test [3] is “inactive”.
`CO[C@@H]1C/C=C(\C)C(=O)N(C)[C@@H](C(C)C)C(=O)N[C@H](Cc2ccccc2)C(=O)N[C@@H](C(C)C)C(=O)O[C@H](c2ccccc2)C/C=C/C=C/1C`: the IC50 in test [1] (setting [18]) and in test [2] (setting [19]) was over 100 nM in each case.
On to `CC[C@H](C)[C@H]1C(=O)N[C@H](Cc2ccccc2)C(=O)N[C@@H](C(C)(C)O)C(=O)O[C@H](c2ccccc2)[C@H](C)/C=C/C=C(\C)[C@H](OC)C[C@@H]2O[C@@]2(C)C(=O)N1C`, for which the IC50 turned out to be 20.9 nM in [1] (setting [18]) and 14.3 nM in test [2] (setting [19]).
Consider `CO[C@@H]1C/C=C(\C)C(=O)N(C)[C@@H](C(C)C)C(=O)N[C@H](Cc2ccc(O)cc2)C(=O)N[C@@H](C(C)C)C(=O)O[C@H](c2ccccc2)[C@H](C)/C=C/C=C/1C`, for which the half-inhibitory concentration (IC50) in test [1] (setting [18]) came to 59.7 nM; in test [2] (setting [19]) it was 35.9 nM.
For `CO[C@@H]1C/C=C(\C)C(=O)N(C)[C@@H](C(C)C)C(=O)N[C@H](Cc2cc(Cl)c(O)c(Cl)c2)C(=O)N[C@@H](C(C)C)C(=O)O[C@H](c2ccccc2)[C@H](C)/C=C/C=C/1C`, the IC50 in test [1] (setting [18]) came to 42.1 nM; in test [2] (setting [19]), 21.6 nM.
With `COc1cccc2c1C(=O)c1c(O)c3c(c(O)c1C2=O)C[C@@](O)(C(=O)CO)C[C@@H]3O[C@H]1C[C@H](N)[C@H](O)[C@H](C)O1` [DOXORUBICIN], the IC50 is 366 nM in test [1] (setting [18]) and 459 nM in [2] (setting [19]).
For `CC[C@H](C)[C@H]1C(=O)N[C@H](Cc2cc(Cl)c(O)c(Cl)c2)C(=O)N[C@@H](C(C)(C)O)C(=O)O[C@H](c2ccccc2)[C@H](C)/C=C/C=C(\C)[C@H](OC)C/C=C(\C)C(=O)N1C`, in that order: 16.7 nM and 10.1 nM.
For `CC[C@H](C)[C@H]1C(=O)N[C@H](Cc2cc(Cl)c(O)c(Cl)c2)C(=O)N[C@@H](C(C)(C)O)C(=O)O[C@H](c2ccccc2)C/C=C/C=C(\C)[C@H](OC)C[C@@H]2O[C@@]2(C)C(=O)N1C`, the results for the IC50 in [1] (setting [18]) and in [2] (setting [19]) were 78.2 nM and 90.3 nM, respectively.
Turning to `CC[C@H](C)[C@H]1C(=O)N[C@H](Cc2cc(Cl)c(O)c(Cl)c2)C(=O)N[C@@H](C(C)(C)O)C(=O)O[C@H](c2ccccc2)[C@H](C)/C=C/C=C(\C)[C@H](OC)C/C=C/C(=O)N1C`, the IC50 in [1] (setting [18]) came out at 124 nM; in test [2] (setting [19]) it was 40.5 nM.
`CC[C@H](C)[C@H]1C(=O)N[C@H](Cc2cc(Cl)c(O)c(Cl)c2)C(=O)N[C@@H](C(C)C)C(=O)O[C@H](c2ccccc2)[C@H](C)/C=C/C=C(\C)[C@H](OC)C[C@@H]2O[C@@]2(C)C(=O)N1C`: the values for the IC50 in test [1] (setting [18]) and in test [2] (setting [19]) were 10.5 nM and 3.2 nM, respectively.
As for `CO[C@@H]1C/C=C(\C)C(=O)N(C)[C@@H](C(C)C)C(=O)N[C@H](Cc2cc(Cl)c(O)c(Cl)c2)C(=O)N[C@@H](CC(C)C)C(=O)O[C@H](c2ccccc2)[C@H](C)/C=C/C=C/1C`, the IC50 in test [1] (setting [18]) and in test [2] (setting [19]) was over 100 nM throughout.
As for `CC/C1=C\C=C\[C@@H](C)[C@@H](c2ccccc2)OC(=O)[C@H](C(C)C)NC(=O)[C@@H](Cc2cc(Cl)c(O)c(Cl)c2)NC(=O)[C@H](C(C)C)N(C)C(=O)/C(C)=C/C[C@H]1OC`, the IC50 in test [1] (setting [18]) was 60.3 nM; in test [2] (setting [19]) it was 13.1 nM.
In the case of `CC[C@H](C)[C@@H]1NC(=O)[C@]2(C)O[C@H]2C[C@@H](OC)/C(C)=C/C=C/[C@@H](C)[C@@H](c2ccccc2)OC(=O)[C@H](C(C)(C)O)NC(=O)[C@@H](Cc2cc(Cl)c(O)c(Cl)c2)NC1=O`, the values for the IC50 in [1] (setting [18]) and in [2] (setting [19]) were over 1000 nM and 557 nM, respectively.
